Assay results as given in publication PMC6785838 (Journal of peptide science : an official publication of the …, 2019).

What was measured:
[1] = cited from earlier work
[2] = Stability test of Sec-containing peptides in oxygenated buffer; format: physicochemical; conditions: for β-syn elimination: dehydroalanine-containing peptide (species D) by MS: 96 h in oxygenated KP buffer pH 8.0, 25 °C, positive ESI-MS, linear ion trap; for Deselenization seen as red selenium precipitate / color change: peptide 1 mM in oxygenated KP buffer pH 8.0, 96 h, visual inspection
Outline: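 Test peptides incubated in oxygenated KP buffer, pH 8.0, at 25 °C. Aliquots taken at 24, 48 and 96 h and centrifuged to pellet precipitated selenium. For MS, samples from time zero and 96 h were infused through a guard column at 10 μL/min into 100 μL/min 50/50 water/acetonitrile with 0.1% formic acid, using positive ESI and a linear ion trap scan over m/z 200–1800. Tubes with 1 mM peptide were photographed.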

| β-syn elimination: dehydroalanine-containing peptide (species D) by MS [2] | Deselenization seen as red selenium precipitate / color change [2] | Compound | Water solubility [1] |
| --- | --- | --- | --- |
|  |  | O=c1c2ccccc2[se]n1-c1ccccc1 [ebselen, 2-phenyl-1,2-benzisoselenazol-3(2H)-one] | not water soluble |
| absent | no color change was observed | H-(αMe)Sec-Gly-Thr-Thr-Val-Arg-Asp-Tyr-Thr-Gln-OH [peptide 11] |  |
| β-syn elimination occurred | red precipitate clearly forms | H-Sec-Gly-Thr-Thr-Val-Arg-Asp-Tyr-Thr-Gln-OH [peptide 12] |  |
